# The list is not random: actives were taken first. Their share in the collection is about 1.5%.
# NRP1-CendR mod: NRP-1/CendR interaction modulation; O14786; FAM-RPARPAR peptide binding to NRP-1, fluorescence polarization; inhibition, % at 25 µM; 0.85% of 360,000 active; AID 602438;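 active means inhibition or corrected inhibition above about 18%, plus a signal ratio from 0.5 to 1.5, limit read from the data, passing the limit was not always enough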
# DAGLB inh: blocks human DAGLB lipase activity. HEK293T DAGLB membrane lysate, EnzChek fluorogenic substrate. inhibition, % at 5.17 µM. 0.059% of 340,000 active. Q8NCG7; in the data active means inhibition above about 34%;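 further: 0% = enzyme with vehicle and 100% = wells lacking enzyme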
# MT1-MMP act inh: inhibitors of human MT1-MMP activation; HT1080 RFP-PRO-GFP cells, GFP/RFP ratio fluorescence, overnight; percent of plate control window, DMSO zero; GFP/RFP ratio change, % at 20 µM; 0.061% of 360,000 active;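 active means GFP/RFP ratio change of at least 30% with cell ATP level not reduced by more than half and red fluorescence within 50% of control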
#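 Assay system: HT1080 cells carrying an RFP-PRO-GFP reporter | Dosing: Single dose of 20 µM compound, 1% DMSO final | Incubation: Cells overnight before dosing, compound overnight, 37 °C, 5% CO2 | Evaluation: GFP/RFP fluorescence ratio | Control set: DMSO and RFP-L50D-GFP cell wells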
# UCH37 DUB inh: blocks the human deubiquitinase UCH37. purified proteasome/UCH37, Ub-AMC cleavage fluorescence. inhibition, % (concentration not given with the values). AID 588478. 0.33% of 330,000 active;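 active means mean inhibition over replicate wells above about 20%, limit read from the data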;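 further: 0% = compound-free wells with enzyme and 100% = wells lacking proteasome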
# Target sequence (Q9Y5K5 whole entry, looked up): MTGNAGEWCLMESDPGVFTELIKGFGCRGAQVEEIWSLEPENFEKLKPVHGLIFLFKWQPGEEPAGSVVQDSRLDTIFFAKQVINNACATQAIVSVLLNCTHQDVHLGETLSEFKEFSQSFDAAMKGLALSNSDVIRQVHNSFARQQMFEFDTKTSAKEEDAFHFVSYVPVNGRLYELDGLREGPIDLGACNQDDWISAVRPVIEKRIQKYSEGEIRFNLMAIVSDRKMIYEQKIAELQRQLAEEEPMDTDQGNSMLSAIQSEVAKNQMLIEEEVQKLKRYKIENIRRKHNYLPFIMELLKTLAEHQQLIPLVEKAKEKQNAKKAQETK
#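 Test system – human UCH37 enzyme supplied as purified proteasome complex · Incubation – 30 min preincubation with enzyme, 25 min cleavage at room temperature · Detection – AMC fluorescence from Ub-AMC cleavage, excitation 355 nm, emission 460 nm · Benchmarks – no-proteasome wells (full inhibition) and compound-free wells (no inhibition)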
# Fh CTSL1 inh: cathepsin L1 inhibition, PFM18AAP counter-screen. 0.49% of 300,000 active. recombinant F. hepatica cathepsin L1, Z-Leu-Arg-MCA fluorescence. inhibition, % at 5.96 µM;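 active means inhibition above the mean of all tested compounds plus 3 SD, set per screening campaign, cut at about 17% in these data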;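 further: 0% = plate median of test compound wells and 100% = 1 µM Z-Phe-Ala-diazomethylketone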
# Numbers without * were called inactive; · = no result shown; ! = a repeat was not active.
SMILES,NRP1-CendR mod,DAGLB inh,MT1-MMP act inh,UCH37 DUB inh,Fh CTSL1 inh
O=C(Nc1ccccc1)ON=Cc1ccncc1,·,·,·,6,·
CON=C(N)c1ccc([N+](=O)[O-])cc1,·,·,·,7,·
Cc1ccc2oc(=O)c3cc(C(=O)NCCCN4C(C)CCCC4C)sc3c2c1 (stereo not drawn),1,-1,-1,-27,17*
CCC(=O)N(CCC(c1ccco1)C(C)C)Cc1ccccc1 (stereo not drawn),0,-6,-2,2,30*
CCCCC1=CC2=CC(=O)C(C)(OC(=O)CC)C(=O)C2=CN1c1ccc(OC)cc1 (stereo not drawn),24*,3,-5,5,0
CC(Sc1ncccn1)C(=O)NC1(C#N)CCCCC1 (stereo not drawn),26*,0,2,-3,·
O=C(CNC(=O)C1CCCCC1)OCC(=O)c1ccc(Br)cc1,-5,0,0,3,·
COC(=O)[C@H](CC(C)C)NS(=O)(=O)N[C@@H](CC(C)C)C(=O)OC,4,3,1,2,·
O=S(=O)(NCc1ccc(F)cc1)c1ccc(-n2cccn2)cc1,21*,-3,-1,0,0
O=C(O)c1cccc(NS(=O)(=O)c2ccc3c(c2)C(=O)c2ccccc2C3=O)c1,1,16,4,9,-5
O=C(Nc1ccc(S(=O)(=O)N2CCOCC2)cc1)c1ccc2c(c1)S(=O)(=O)c1ccccc1C2=O,-10,0,-2,4,-6
C#CCOc1ccc(Br)cc1C=NO,·,·,·,1,·
CC(C)S(=O)(=O)C1=NSC2=NC(=O)/C(=C\c3ccc(-c4ccccc4)o3)C(=N)N21,-90,5,-15,3,6
CN(C)Cc1ccccc1C(O)(c1ccccc1)c1ccccc1,-4,0,-1,4,0
COC(CN(C(=O)CCl)C(C(=O)NC1CCCCC1)c1ccccc1C)OC (stereo not drawn),11,2,-3,-17,20*
CC(C)[C@H](NC(=O)OCc1ccccc1)C(=O)NC(C=O)Cc1ccccc1 (stereo partly drawn),-1,1,4,2,113*
Clc1ccccc1C=NNc1cc(N2CCOCC2)ncn1,·,·,·,3,·
CSc1ccc(C=NN2CCN(C)CC2)cc1,·,·,·,1,·
COc1cc(C(=O)O)ccc1O,10,2,-1,1,-4
COc1ccc(NC(=O)c2c(-c3c(Cl)cccc3Cl)noc2C)c(OC)c1,26*,-5,2,5,4
CCCc1c(-c2ccc(F)cc2)ncn1Cc1ccccc1OC,22*,·,-2,·,·
O=C(CCC(=O)NN=Cc1ccco1)NN=Cc1ccco1,·,·,·,2,·
CC(C)S(=O)(=O)C1=NSC2=NC(=O)/C(=C\c3ccc(-c4cccc(C(=O)O)c4)o3)C(=N)N21,-178,9,-13,22*,·
CCOC(=O)c1cc(NC(=O)COC)ccc1O,·,·,·,0,-2
COc1ccc(C=NNc2ccccc2C(=O)O)cc1Cn1cc([N+](=O)[O-])cn1,·,·,·,6,·
SMILES,NRP1-CendR mod,DAGLB inh,MT1-MMP act inh,UCH37 DUB inh,Fh CTSL1 inh
Nc1ccc(C(=O)N2CCCC2)cc1,5,-2,3,4,-1
COc1cccc(NC(=O)CN(C)C(=O)C23CC4CC(CC(Cl)(C4)C2)C3)c1,33*,-4,3,2,·
COc1cc([N+](=O)[O-])ccc1NC(=O)CCCOc1cccc(C)c1,20*,-11,-4,5,0
Cc1ccc(Cl)cc1NC(=O)COC(=O)CN1C(=O)C2CCCCC2C1=O (stereo not drawn),26*,-1,2,2,·
O=C1C2CC=C(Cl)CC2C(=O)N1CCN1CCOCC1 (stereo not drawn),5,0,3,7,-5
CC(C)c1ccc(S(=O)(=O)/N=C2/C=C(Sc3ncn[nH]3)C(=O)c3ccccc32)cc1,-6,2,-54,·,101*
O=C(Nc1ccc2c(c1)OCCO2)C1C(=O)Nc2ccccc2C(=O)N1C1CCCCC1 (stereo not drawn),21*,·,-1,·,·
Cc1ccccc1Nc1nc(N)nc(COC(=O)CC2CC3CCC2C3)n1 (stereo not drawn),27*,0,3,2,0
COC(=O)C[C@H]1c2cc(C(F)(F)F)ccc2S(=O)(=O)N1C1CCCC1,24*,-1,2,1,0
C(=NN1CCN(c2ccccc2)CC1)c1ccncc1,·,·,·,2,·

# Source: PubChem (several laboratories)
